Legend:
Assay type in all cases: functional
Mus musculus [1] = species: Mus musculus; assay: [3H]-TdR uptake measured by spleen cell proliferation assay by adding compound dose of 1 ng/mL
Outline: (§1)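 Spleens from female C57BL/6 mice dissociated in RPMI 1640, red cells lysed with Tris NH4Cl, washed three times in PBS. Cells (2.5 × 10^5/well, 10% FCS RPMI 1640) cultured with sample or DMSO vehicle (0.001–0.1%) for 18 h at 37 °C, 5% CO2; [3H]TdR 0.5 μCi/well added, uptake counted by liquid scintillation 8 h later. Mean ± S.D.; p < 0.05 vs vehicle.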

Mus musculus [2] = species: Mus musculus; assay: [3H]TdR uptake measured by spleen cell proliferation assay by adding compound dose of 10 ng/mL; outline: as §1
Mus musculus [3] = species: Mus musculus; assay: [3H]TdR uptake measured by spleen cell proliferation assay by adding compound dose of 100 ng/mL; outline: as §1

| Compound | Incorporation (Mus musculus [1]) [c.p.m.] | Incorporation (Mus musculus [2]) [c.p.m.] | Incorporation (Mus musculus [3]) [c.p.m.] |
| --- | --- | --- | --- |
| CCCCCCCCCCCCCCC[C@@H](O)[C@H](CO[C@H]1O[C@@H](CO)[C@H](O)[C@H](O)[C@@H]1O)NC(=O)CCCCCCCCCCNC(=O)CCCCCNC(=O)CCCC[C@@H]1SC[C@@H]2NC(=O)N[C@@H]21 | 4628 | 8665 | 14588 |
| CCCCCCCCCCCCCCCCCCCCCCCCCC(=O)N[C@@H](CO[C@H]1O[C@H](CO)[C@H](O)[C@H](O)[C@H]1O)[C@H](O)[C@H](O)CCCCCCCCCCCCCC [RGI-7000] | 13499 | 17438 | 17636 |
| CCCCCCCCCCCCCCCC[C@H](CO[C@H]1O[C@@H](CO)[C@H](O)[C@H](O)[C@@H]1O)NC(=O)CCCCCCCCCCNC(=O)CCCCCNC(=O)CCCC[C@@H]1SC[C@@H]2NC(=O)N[C@@H]21 | 4803 | 5330 | 9427 |
| CCCCCCCCCCCCCC[C@@H](O)[C@@H](O)[C@H](CO[C@H]1O[C@@H](CO)[C@H](O)[C@H](O)[C@@H]1O)NC(=O)CCCCCCCCCCNC(=O)CCCCCNC(=O)CCCC[C@@H]1SC[C@@H]2NC(=O)N[C@@H]21 (stereo in doubt; form 1) | 4811 | 4833 | 5463 |
